From ChEMBL document CHEMBL1158465, “Novel small molecule bradykinin B2 receptor antagonists” (J Med Chem, 2009) come the findings set out here.

A word on the IC50: it is the concentration that inhibits the measured activity by half. Broadly, the bioavailability is the share of a dose that reaches the circulation, judged against a reference dose that is usually intravenous. Read a high bioavailability as much systemic uptake.

A short description of series [1]: Terminal half life in Wistar rat at 1 mg/kg, iv or 1 mg/kg, po. Format: ADME, organism-based. Particulars: in vivo, read-out: beta t1/2.
Series [2] can be described thus: Metabolic stability in human liver microsomes at 1 uM by HPLC. Format: ADME, Microsome. The following applies: read-out: Stability. In outline: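 Test compound was incubated with liver microsomes for 30 min. Stability is expressed as the percentage of parent compound remaining at the end of incubation.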
For orientation: Liver microsomes are a subcellular fraction often used to study metabolism.

Another series deals with Cytochrome P450 2C19 (Homo sapiens, UniProt P33261). The experiment in a line: Inhibition of human CYP2C19 by microtiter plate assay. It is filed as ADME.
Sequence of Cytochrome P450 2C19 (P33261 whole entry): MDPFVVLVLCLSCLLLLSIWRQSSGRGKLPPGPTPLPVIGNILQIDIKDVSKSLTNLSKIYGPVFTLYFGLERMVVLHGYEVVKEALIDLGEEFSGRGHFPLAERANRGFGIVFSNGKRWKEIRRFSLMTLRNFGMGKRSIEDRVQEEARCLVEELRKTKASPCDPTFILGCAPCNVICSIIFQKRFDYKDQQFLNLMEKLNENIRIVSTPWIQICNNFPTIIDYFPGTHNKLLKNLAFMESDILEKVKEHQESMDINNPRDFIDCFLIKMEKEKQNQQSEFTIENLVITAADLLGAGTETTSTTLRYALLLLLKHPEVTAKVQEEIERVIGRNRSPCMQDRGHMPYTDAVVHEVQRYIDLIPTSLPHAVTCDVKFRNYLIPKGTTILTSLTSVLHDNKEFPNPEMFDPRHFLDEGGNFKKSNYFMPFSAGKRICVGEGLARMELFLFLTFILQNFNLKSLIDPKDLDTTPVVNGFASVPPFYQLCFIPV
Series [3] has as its target T1, B2 bradykinin receptor (Homo sapiens, UniProt P30411).
T1 sequence (P30411 whole entry): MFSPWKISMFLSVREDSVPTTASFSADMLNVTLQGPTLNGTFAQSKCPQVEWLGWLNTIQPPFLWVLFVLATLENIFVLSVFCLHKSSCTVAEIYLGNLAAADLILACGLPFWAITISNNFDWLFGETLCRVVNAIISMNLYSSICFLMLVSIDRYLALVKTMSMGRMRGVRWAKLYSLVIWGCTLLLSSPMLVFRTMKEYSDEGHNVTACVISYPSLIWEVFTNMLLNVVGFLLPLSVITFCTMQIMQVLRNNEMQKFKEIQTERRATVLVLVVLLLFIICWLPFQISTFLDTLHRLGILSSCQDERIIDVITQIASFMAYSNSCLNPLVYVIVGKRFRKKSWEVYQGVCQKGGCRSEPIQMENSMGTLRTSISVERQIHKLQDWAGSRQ
The series can be described thus: Antagonist activity at B2 receptor in human HF15 cells assessed as inhibition of bradykinin-induced calcium mobilization. Format: functional, cell-based. (Calcium flux is commonly read through the fluorescence of an indicator in the cells.)

The next series has as its target Cytochrome P450 3A4 (Homo sapiens, UniProt P08684). The experiment in a line: Inhibition of human CYP3A4 by microtiter plate assay. Format: ADME.
A short description of series [4]: Oral bioavailability in Wistar rat at 1 mg/kg. Format: ADME, organism-based. The following applies: in vivo.
The nature of series [5]: Clearance in Wistar rat at 1 mg/kg, iv or 1 mg/kg, po. Format: ADME, organism-based. Particulars: in vivo.
Series [6] concerns the target T1, B2 bradykinin receptor. The series can be described thus: Displacement of [3H]bradykinin from human recombinant B2 receptor expressed in HEK293 cells. It is filed as cell-based. For orientation: Loss of bound radioactivity is the signal in a displacement assay; it reports binding, not function.

Sequence of Cytochrome P450 3A4 (P08684 whole entry): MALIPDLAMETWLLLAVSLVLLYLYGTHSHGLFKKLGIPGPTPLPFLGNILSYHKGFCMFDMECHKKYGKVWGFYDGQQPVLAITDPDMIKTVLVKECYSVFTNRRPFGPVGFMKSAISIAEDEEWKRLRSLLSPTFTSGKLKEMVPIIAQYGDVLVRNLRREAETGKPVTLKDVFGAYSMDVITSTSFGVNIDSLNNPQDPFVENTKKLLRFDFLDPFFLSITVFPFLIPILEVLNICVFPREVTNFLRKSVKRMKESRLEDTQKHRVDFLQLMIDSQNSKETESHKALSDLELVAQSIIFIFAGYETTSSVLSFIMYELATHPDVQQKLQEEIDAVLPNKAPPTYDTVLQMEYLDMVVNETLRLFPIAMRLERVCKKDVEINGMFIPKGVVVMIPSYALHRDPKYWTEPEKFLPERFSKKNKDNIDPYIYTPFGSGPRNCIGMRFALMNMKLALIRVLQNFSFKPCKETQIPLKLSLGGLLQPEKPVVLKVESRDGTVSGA

In the case of `Cc1cc(-c2[nH]ncc2C)c2cccc(OCc3c(C)ccnc3Cn3cccc(C(F)(F)F)c3=O)c2n1`, in series [1], the half-life came out at 67 min. For the same compound, in series [2], the remaining at 1 µM turned out to be 21%. The IC50 at Cytochrome P450 2C19 was above 5 µM; at B2 bradykinin receptor [3], 1.1 nM; against Cytochrome P450 3A4, 3.8 µM; at B2 bradykinin receptor [6], 8.7 nM. For the same compound, the bioavailability in series [4] was above 17%. Besides, the clearance in series [5] amounted to 21 mL/min/kg.
